# CHOP UPR activ: activators of apoptotic CHOP UPR arm, primary screen, cell-based, CHO-CHOP luciferase reporter, luminescence, uHTS; activation, % at 10 µM; 0.34% of 330,000 active; UPR activation; percent of tunicamycin response over DMSO baseline;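 active means at 10 µM dose, activation of 40% or more, normalized to positive control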;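 further: 100% = tunicamycin at 10 µg/mL and 0% = DMSO alone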
#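 assay system = CHO CHOP reporter cells | amount = 500 CHO-CHOP cells per well | buffer or medium = F12 with 10% FBS | incubation = 16-18 h cell attachment, then 6 h compound exposure, 37 °C | detection = luminescence read with Steady-Glo | read-out = percent activation relative to tunicamycin control | controls = tunicamycin high control, DMSO low control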
# Bfl-1 A1 inh: caspase 3/7 activation in MEF A1-2A-BIM cells, primary screen, A1 inhibitor project, cell-based, luminescence, HTS; 0.066% of 330,000 active; caspase activation, % (test concentration not listed); AID 2462, 2010; Caspase-Glo 3/7 luminescence, 3 h; percent of clofoctol response, vehicle zero;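 active means over half of replicate activation scores above 10%, or exactly half above 10 with the replicate mean above 10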
# UPR XBP1 act: activators of adaptive XBP1 UPR arm, primary screen, cell-based, CHO-XBP1 luciferase reporter, luminescence, uHTS | 0.33% of 330,000 active | IRE1-XBP1 UPR activation; percent of tunicamycin response, DMSO as zero | activation, % at 20 µM;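 active means versus positive control, 20 µM dose yields 30% or more activation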;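 further: 100% = tunicamycin at 10 µg/mL and 0% = DMSO only wells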
#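 Material: CHO-XBP1 cells stably carrying IRE1-XBP1-driven luciferase reporter | Medium: F12 with 10% serum | Compound dosing: 20 µM single concentration, DMSO 1% | Incubation: Overnight seeding at 37 °C, 6 h compound treatment at 37 °C | Detection: Steady-Glo luminescence read | Read-out basis: % activation of reporter signal versus tunicamycin and DMSO controls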
# CHOP inhibitor: inhibitors of CHOP promoter induction, primary screen, cell-based, unfolded protein response, luciferase reporter; CHO-K1 CHOP-promoter luciferase, tunicamycin-induced, 15-18 h; inhibition, % at 10 µM; 3.8% of 220,000 active; AID 2732, 2010;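 active means compounds that reduced the stress-induced luciferase reporter signal by more than about 70% of percent inhibition, limit read from the data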;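 further: 0% = tunicamycin plus vehicle and 100% = wells without tunicamycin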
# XBP1 UPR conf: IRE1-XBP1 UPR arm activators, confirmation, cell-based, CHO-XBP1 luciferase reporter, luminescence, single concentration; 63% of 1,000 active; shares compounds with UPR XBP1 act; activation, % at 20 µM;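 active means reporter signal at least 30% of the positive control's activation in two or more of four replicate wells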;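 further: plate controls were DMSO negative control for no effect and tunicamycin 10 µg/mL positive control for full effect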
# Active calls of the source: *; ? = inconclusive; . = no result given. The full list was thinned out, with hits kept by preference.
SMILES,CHOP UPR activ,Bfl-1 A1 inh,UPR XBP1 act,CHOP inhibitor,XBP1 UPR conf
N/C(=N\c1nc(CSc2ccccn2)cc(=O)[nH]1)Nc1ccc(Cl)cc1Cl,-3,1,32*,18,32*
COC(=O)c1nn(-c2ccccc2)nc1-c1nn(-c2ccccc2)nc1C(=O)OC,5,0,39*,-13,18
CC(C)c1ccc2[nH]c(O)c(N=NC(=O)c3cccc(S(=O)(=O)Nc4cccc(Cl)c4)c3)c2c1,-1,?,2,2,.
Cc1ccc(S(=O)(=O)Nc2cccc3ncccc23)cc1,1,1,0,5,.
O=C(OCC(=O)N1CCN(c2ccc(F)cc2)CC1)c1cnc2ccccc2n1,1,1,-3,.,.
O=c1[nH]c(/C(Cl)=C/c2cccc(C(F)(F)F)c2)nc2cc(Cl)ccc12,2,0,4,29,.
Cc1ccc2[nH]c3c(=O)n(CC(=O)N4CC(C)CC(C)C4)ncc3c2c1 (stereo not given),4,0,32*,.,1
C#CCOCCOCCOCCNc1nc(N2CCN(C(=O)CCCCCCCCCCNC(=O)[C@H](CCCCN)n3cc(C[C@@H](C)CC)nn3)CC2)nc(N2CCN(C(=O)CCCCCCCCCCNC(=O)[C@@H]([C@H](C)O)n3cc(C)nn3)CC2)n1,29,0,40*,.,1
O=Cc1cc2ccccc2nc1SCc1ccc(Cl)cc1,10,2,43*,56,43*
CC/C(=N/Nc1ccccc1)c1cnnc(-c2ccccc2)n1,4,0,69*,40,10
CCN(C(=O)COC(=O)CN(C)S(=O)(=O)c1ccc(NC(C)=O)cc1)C1CCS(=O)(=O)C1 (stereo not given),-2,0,-2,.,.
Cc1ccc2[nH]c(=O)c(CN(Cc3nnnn3C3CCCC3)C3CCCCC3)cc2c1,-1,0,-2,63,.
CCCNc1nc2c(c(=O)[nH]c(=O)n2C)n1CCOc1ccccc1,3,0,5,.,.
COc1ccc(-c2coc3cc4oc(=O)c5ccccc5c4cc23)cc1F,1,0,64*,5,23
c1ccc(-c2sc3ccccc3c2-c2ccc(OCCN3CCCC3)cc2)cc1,3,3,32*,.,19
O=C(Nc1ccc(-c2nc3c(ccc4ccccc43)o2)cc1)c1ccco1,18,-4,33*,79*,15
COc1ccc(C(=O)N/N=C/c2ccccc2OC(=O)c2ccccc2)cc1,2,-3,51*,.,30
O=C(/C(=C/O)N=Nc1ccccc1)c1ccncc1,-4,0,-3,19,.
CCC(C)Sc1ccc([C@H]2N[C@@](C)(C(=O)OC)[C@H]3C(=O)N(CC)C(=O)[C@@H]23)cc1OC (stereo not given in full),-2,1,-1,.,.
COc1ccc2oc(-c3ccc(NC(=O)c4ccc(N5CCOCC5)c([N+](=O)[O-])c4)cc3)nc2c1,3,0,64*,2,23
C[C@@H]1CN([C@H](C)CO)C(=O)Cc2cc(NS(=O)(=O)c3ccc(Cl)cc3)ccc2O[C@H]1CN(C)Cc1ccc(C(F)(F)F)cc1,28,1,48*,.,22
Nc1nc(Nc2cccc(F)c2)nc2ccccc12,19,-7,40*,21,42*
COc1cc2[nH]c(=O)n(CCC(=O)N3CCN(Cc4ccccc4)CC3)c(=O)c2cc1OC,-1,0,-2,-12,.
CCOC(=O)Cn1c(C(=O)OCC)cc2sccc21,1,0,-1,43,.
CCOC(=O)C1=C(O)/C(=C/c2cn(CC(=O)NCC3CCCO3)c3ccccc23)SC1=Nc1ccc(C)cc1 (stereo not given),23,0,66*,.,31*
SMILES,CHOP UPR activ,Bfl-1 A1 inh,UPR XBP1 act,CHOP inhibitor,XBP1 UPR conf
Cc1ccc2c(=O)[nH]c(Nc3nc(C)cc(-c4ccccc4)n3)nc2c1,8,0,33*,42,43*
c1ccc(C2NCCn3cccc32)cc1 (stereo not given),3,0,49*,14,0
Cn1c(N2CCN(C(=O)Nc3ccc(F)cc3)CC2)nc2ccccc21,0,1,1,8,.
CCOC(=O)/C=c1\s/c(=C\c2ccc(C(=O)OC)cc2)c(=O)n1CC(=O)Nc1ccccc1,27,3,92*,-8,1
COc1cnc(-c2ccccn2)nc1Sc1ccc(Cl)cc1,8,0,32*,30,8
C[C@H](CO)N1C[C@H](C)[C@@H](CN(C)C(=O)Nc2ccc(C(F)(F)F)cc2)Oc2c(NC(=O)Nc3ccc(C(F)(F)F)cc3)cccc2C1=O,7,1,37*,.,28
Nc1ncnc2nc(SCC(=O)Nc3ccccc3F)[nH]c12,1,0,-8,.,.
COc1ccc(CC(=O)NCC(C)(C)N2CCOCC2)cc1,0,1,0,.,.
Cc1cc(=O)[nH]c(SCCCOc2ccc(F)cc2)n1,1,.,-1,31,.
CCCCn1c(N)c(N(CCC(C)C)C(=O)c2ccc3c(c2)OCCO3)c(=O)[nH]c1=O,1,1,0,.,.
O=[N+]([O-])c1cc(-c2ccc(/C=N/c3nc4ccccn4c3-c3ccco3)o2)ccc1Cl,18,-5,101*,91*,98*
CNc1nc(Nc2ccc([N+](=O)[O-])cc2)nc(OCC(F)(F)F)n1,-1,1,122*,.,3
CC(C)OC(=O)n1c(=S)oc2ccccc21,-2,0,-4,49,.
Cc1c(Cl)cccc1Nc1nc(NCCO)c2ccccc2n1,9,0,75*,.,58*
Cc1cc(C)nc(NS(=O)(=O)c2ccc(NC(=O)c3cc4c(=O)n5cccc(C)c5nc4n3C)cc2)n1,10,1,101*,.,4
Cn1nc(C(F)(F)F)c(/C=N/OC(=O)c2ccccc2)c1SCc1ccc(Cl)cc1,12,1,48*,57,90*
Cc1ccc(Cn2c(=N)n(CC(=O)c3ccc([N+](=O)[O-])cc3)c3ccccc32)cc1,15,1,67*,9,18
CCOCCCNC(=S)N1CCN(c2nc(-c3ccc(F)cc3)cs2)CC1,2,0,-3,.,.
O=C(c1ccccc1)c1coc2ccc(O)c(Cl)c12,1,-1,7,-12,.
COc1ccc(/C=N\NC(=O)c2cc(O)c(O)c(O)c2)cc1COc1ccc(C(=O)OCC(C)C)cc1,5,0,41*,.,25
COC(=O)c1ccc(CSc2nc3ccccc3o2)cc1,-3,-9,-1,44,.

# High-throughput results as filed in PubChem BioAssay.
